Source: ChEMBL document CHEMBL1145427, “Quick assembly of 1,4-diphenyltriazoles as probes targeting beta-amyloid aggregates in Alzheimer's disease” (J Med Chem, 2007)
One block for each compound: values may come before it.

Experiments:
Zone of skin [1] = assay: Biodistribution in ICR mouse skin at 5 to 10 uCi, iv after 1 hr; type: ADME, organism-based; details: in vivo
Procedure, shortened: (§1)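 Male ICR mice (22–25 g) under isoflurane anesthesia; [125I] or [18F] tracer (5–10 μCi) in 0.15 mL of 0.1% bovine serum albumin solution injected into the tail vein. Groups of n = 3 per time point, killed by cervical dislocation. Organs removed, weighed and gamma-counted against diluted aliquots of injected dose, giving % dose/organ and % ID/g. Total blood activity assumed as 7% of body weight.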

Spleen [2] = assay: Biodistribution in ICR mouse spleen at 5 to 10 uCi, iv after 30 mins; type: ADME, organism-based; details: in vivo, 0.5 h; procedure, shortened: as §1
Heart [3] = assay: Biodistribution in ICR mouse heart at 5 to 10 uCi, iv after 1 hr; type: ADME, organism-based; details: in vivo; procedure, shortened: as §1
Blood [4] = assay: Biodistribution in ICR mouse blood at 5 to 10 uCi, iv after 2 hrs; type: ADME, organism-based; details: in vivo; procedure, shortened: as §1
[5] = Partition coefficient, log P of the compound; type: physicochemical; details: octanol/water
Procedure, shortened: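 [125I] or [18F] tracer mixed with 3 g each of 1-octanol and 0.1 M phosphate buffer pH 7.4. Vortexed 3 min at room temperature, then centrifuged 5 min. Two 0.5 g samples from each layer counted; PC is the ratio of cpm/g in octanol to cpm/g in buffer. The octanol layer was repartitioned until values were consistent.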

Heart [6] = assay: Biodistribution in ICR mouse heart at 5 to 10 uCi, iv after 2 mins; type: ADME, organism-based; details: in vivo; procedure, shortened: as §1
Kidney [7] = assay: Biodistribution in ICR mouse kidney at 5 to 10 uCi, iv after 2 hrs; type: ADME, organism-based; details: in vivo; procedure, shortened: as §1
Kidney [8] = assay: Biodistribution in ICR mouse kidney at 5 to 10 uCi, iv after 2 mins; type: ADME, organism-based; details: in vivo; procedure, shortened: as §1
Brain [9] = assay: Biodistribution in ICR mouse brain at 5 to 10 uCi, iv after 1 hr; type: ADME, organism-based; details: in vivo; procedure, shortened: as §1
Lung [10] = assay: Biodistribution in ICR mouse lung at 5 to 10 uCi, iv after 1 hr; type: ADME, organism-based; details: in vivo; procedure, shortened: as §1
Thyroid gland [11] = assay: Biodistribution in ICR mouse thyroid at 5 to 10 uCi, iv after 2 mins; type: ADME, organism-based; details: in vivo; procedure, shortened: as §1
Heart [12] = assay: Biodistribution in ICR mouse heart at 5 to 10 uCi, iv after 30 mins; type: ADME, organism-based; details: in vivo, 0.5 h; procedure, shortened: as §1
Lung [13] = assay: Biodistribution in ICR mouse lung at 5 to 10 uCi, iv after 2 hrs; type: ADME, organism-based; details: in vivo; procedure, shortened: as §1
Brain [14] = assay: Biodistribution in ICR mouse brain at 5 to 10 uCi, iv after 2 mins; type: ADME, organism-based; details: in vivo; procedure, shortened: as §1
Brain [15] = assay: Biodistribution in ICR mouse brain at 5 to 10 uCi, iv after 30 mins; type: ADME, organism-based; details: in vivo, 0.5 h; procedure, shortened: as §1
Brain [16] = assay: Biodistribution in ICR mouse brain at 5 to 10 uCi, iv after 2 hrs; type: ADME, organism-based; details: in vivo; procedure, shortened: as §1
Muscle tissue [17] = assay: Biodistribution in ICR mouse muscle at 5 to 10 uCi, iv after 30 mins; type: ADME, organism-based; details: in vivo, 0.5 h; procedure, shortened: as §1
Kidney [18] = assay: Biodistribution in ICR mouse kidney at 5 to 10 uCi, iv after 1 hr; type: ADME, organism-based; details: in vivo; procedure, shortened: as §1
Heart [19] = assay: Biodistribution in ICR mouse heart at 5 to 10 uCi, iv after 2 hrs; type: ADME, organism-based; details: in vivo; procedure, shortened: as §1
Lung [20] = assay: Biodistribution in ICR mouse lung at 5 to 10 uCi, iv after 2 mins; type: ADME, organism-based; details: in vivo; procedure, shortened: as §1
Thyroid gland [21] = assay: Biodistribution in ICR mouse thyroid at 5 to 10 uCi, iv after 1 hr; type: ADME, organism-based; details: in vivo; procedure, shortened: as §1
Blood [22] = assay: Biodistribution in ICR mouse blood at 5 to 10 uCi, iv after 30 mins; type: ADME, organism-based; details: in vivo, 0.5 h; procedure, shortened: as §1
Zone of skin [23] = assay: Biodistribution in ICR mouse skin at 5 to 10 uCi, iv after 30 mins; type: ADME, organism-based; details: in vivo, 0.5 h; procedure, shortened: as §1
Liver [24] = assay: Biodistribution in ICR mouse liver at 5 to 10 uCi, iv after 2 hrs; type: ADME, organism-based; details: in vivo; procedure, shortened: as §1
Thyroid gland [25] = assay: Biodistribution in ICR mouse thyroid at 5 to 10 uCi, iv after 30 mins; type: ADME, organism-based; details: in vivo, 0.5 h; procedure, shortened: as §1
Spleen [26] = assay: Biodistribution in ICR mouse spleen at 5 to 10 uCi, iv after 2 mins; type: ADME, organism-based; details: in vivo; procedure, shortened: as §1
Liver [27] = assay: Biodistribution in ICR mouse liver at 5 to 10 uCi, iv after 2 mins; type: ADME, organism-based; details: in vivo; procedure, shortened: as §1
Blood [28] = assay: Biodistribution in ICR mouse blood at 5 to 10 uCi, iv after 2 mins; type: ADME, organism-based; details: in vivo; procedure, shortened: as §1
Muscle tissue [29] = assay: Biodistribution in ICR mouse muscle at 5 to 10 uCi, iv after 2 hrs; type: ADME, organism-based; details: in vivo; procedure, shortened: as §1
Spleen [30] = assay: Biodistribution in ICR mouse spleen at 5 to 10 uCi, iv after 2 hrs; type: ADME, organism-based; details: in vivo; procedure, shortened: as §1
Zone of skin [31] = assay: Biodistribution in ICR mouse skin at 5 to 10 uCi, iv after 2 mins; type: ADME, organism-based; details: in vivo; procedure, shortened: as §1
Kidney [32] = assay: Biodistribution in ICR mouse kidney at 5 to 10 uCi, iv after 30 mins; type: ADME, organism-based; details: in vivo, 0.5 h; procedure, shortened: as §1
Zone of skin [33] = assay: Biodistribution in ICR mouse skin at 5 to 10 uCi, iv after 2 hrs; type: ADME, organism-based; details: in vivo; procedure, shortened: as §1
Liver [34] = assay: Biodistribution in ICR mouse liver at 5 to 10 uCi, iv after 1 hr; type: ADME, organism-based; details: in vivo; procedure, shortened: as §1
Liver [35] = assay: Biodistribution in ICR mouse liver at 5 to 10 uCi, iv after 30 mins; type: ADME, organism-based; details: in vivo, 0.5 h; procedure, shortened: as §1
Muscle tissue [36] = assay: Biodistribution in ICR mouse muscle at 5 to 10 uCi, iv after 1 hr; type: ADME, organism-based; details: in vivo; procedure, shortened: as §1
Spleen [37] = assay: Biodistribution in ICR mouse spleen at 5 to 10 uCi, iv after 1 hr; type: ADME, organism-based; details: in vivo; procedure, shortened: as §1
Muscle tissue [38] = assay: Biodistribution in ICR mouse muscle at 5 to 10 uCi, iv after 2 mins; type: ADME, organism-based; details: in vivo; procedure, shortened: as §1
Blood [39] = assay: Biodistribution in ICR mouse blood at 5 to 10 uCi, iv after 1 hr; type: ADME, organism-based; details: in vivo; procedure, shortened: as §1
Lung [40] = assay: Biodistribution in ICR mouse lung at 5 to 10 uCi, iv after 30 mins; type: ADME, organism-based; details: in vivo, 0.5 h; procedure, shortened: as §1
[41] = Displacement of [125I]IMPY from beta amyloid protein plaques in Alzheimer's disease patient brain; design: species or system Homo sapiens
Procedure, shortened: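 Competition binding to pooled gray-matter homogenates from four AD brains (approximately 100 mg wet tissue/mL in PBS pH 7.4; 20–50 μg per tube). [125I]2 at 0.04–0.06 nM; inhibitors 10^-5–10^-10 M in PBS with 0.1% BSA; final volume 1 mL. Nonspecific binding with 600 nM 2. Incubated 37 °C, 2 h; GF/B filtration, gamma counting. Ki from nonlinear regression.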

Drug uptake (Zone of skin [1]): 1.72 % ID/g
Drug uptake (Spleen [2]): 2.21 % ID/g
Drug uptake (Heart [3]): 2.02 % ID/g
Drug uptake (Blood [4]): 2.3 % ID/g
logP [5]: 2.7
Drug uptake (Heart [6]): 4.25 % ID/g
Drug uptake (Kidney [7]): 2.01 % ID/g
Drug uptake (Kidney [8]): 6.94 % ID/g
Drug uptake (Brain [9]): 2.34 % ID/g
Drug uptake (Lung [10]): 2.03 % ID/g
Drug uptake (Thyroid gland [11]): 1.41 % ID/g
Drug uptake (Heart [12]): 2.28 % ID/g
Drug uptake (Lung [13]): 1.79 % ID/g
Drug uptake (Brain [14]): 5.92 % ID/g
Drug uptake (Brain [15]): 2.53 % ID/g
Drug uptake (Brain [16]): 2.08 % ID/g
Drug uptake (Muscle tissue [17]): 1.51 % ID/g
Drug uptake (Kidney [18]): 2.44 % ID/g
Drug uptake (Heart [19]): 1.83 % ID/g
Drug uptake (Lung [20]): 5.68 % ID/g
Drug uptake (Thyroid gland [21]): 3.25 % ID/g
Drug uptake (Blood [22]): 2.65 % ID/g
Drug uptake (Zone of skin [23]): 1.82 % ID/g
Drug uptake (Liver [24]): 2.69 % ID/g
Drug uptake (Thyroid gland [25]): 1.89 % ID/g
Drug uptake (Spleen [26]): 4.04 % ID/g
Drug uptake (Liver [27]): 11.6 % ID/g
Drug uptake (Blood [28]): 2.63 % ID/g
Drug uptake (Muscle tissue [29]): 1.11 % ID/g
Drug uptake (Spleen [30]): 1.43 % ID/g
Drug uptake (Zone of skin [31]): 0.51 % ID/g
Drug uptake (Kidney [32]): 3.35 % ID/g
Drug uptake (Zone of skin [33]): 1.42 % ID/g
Drug uptake (Liver [34]): 3.52 % ID/g
Drug uptake (Liver [35]): 5.54 % ID/g
Drug uptake (Muscle tissue [36]): 1.33 % ID/g
Drug uptake (Spleen [37]): 1.66 % ID/g
Drug uptake (Muscle tissue [38]): 0.73 % ID/g
Drug uptake (Blood [39]): 2.45 % ID/g
Drug uptake (Lung [40]): 2.72 % ID/g
Structure (SMILES): CN(C)c1ccc(-c2cn(-c3ccc(OCC[18F])cc3)nn2)cc1

Drug uptake (Zone of skin [1]): 0.41 % ID/g
Drug uptake (Spleen [2]): 1.29 % ID/g
Drug uptake (Heart [3]): 0.69 % ID/g
Drug uptake (Blood [4]): 0.31 % ID/g
logP [5]: 2.7
Drug uptake (Heart [6]): 5.79 % ID/g
Drug uptake (Kidney [7]): 0.35 % ID/g
Drug uptake (Kidney [8]): 9.01 % ID/g
Drug uptake (Brain [9]): 1.81 % ID/g
Drug uptake (Lung [10]): 0.88 % ID/g
Drug uptake (Thyroid gland [11]): 1.57 % ID/g
Drug uptake (Heart [12]): 1.93 % ID/g
Drug uptake (Lung [13]): 0.76 % ID/g
Drug uptake (Brain [14]): 6.56 % ID/g
Drug uptake (Brain [15]): 2.84 % ID/g
Drug uptake (Brain [16]): 1.29 % ID/g
Drug uptake (Muscle tissue [17]): 1.03 % ID/g
Drug uptake (Kidney [18]): 2.69 % ID/g
Drug uptake (Heart [19]): 0.23 % ID/g
Drug uptake (Lung [20]): 7.65 % ID/g
Drug uptake (Thyroid gland [21]): 16.87 % ID/g
Drug uptake (Blood [22]): 1.91 % ID/g
Drug uptake (Zone of skin [23]): 1.41 % ID/g
Drug uptake (Liver [24]): 0.76 % ID/g
Drug uptake (Thyroid gland [25]): 9.62 % ID/g
Drug uptake (Spleen [26]): 3.98 % ID/g
Drug uptake (Liver [27]): 15.6 % ID/g
Drug uptake (Blood [28]): 3.23 % ID/g
Drug uptake (Muscle tissue [29]): 0.1 % ID/g
Drug uptake (Spleen [30]): 0.17 % ID/g
Drug uptake (Zone of skin [31]): 0.93 % ID/g
Drug uptake (Kidney [32]): 3.68 % ID/g
Drug uptake (Zone of skin [33]): 0.11 % ID/g
Drug uptake (Liver [34]): 2.06 % ID/g
Drug uptake (Liver [35]): 5.06 % ID/g
Drug uptake (Muscle tissue [36]): 0.36 % ID/g
Drug uptake (Spleen [37]): 0.58 % ID/g
Drug uptake (Muscle tissue [38]): 0.89 % ID/g
Drug uptake (Blood [39]): 0.75 % ID/g
Drug uptake (Lung [40]): 2.4 % ID/g
Structure (SMILES): CN(C)c1ccc(-c2cn(-c3ccc(OCCC[18F])cc3)nn2)cc1

Ki [41]: 16.5 nM
Structure (SMILES): CN(C)c1ccc(-c2cn(-c3ccc(OCCOCCOCCO)cc3)nn2)cc1
